Measurements collected from several papers.
Protocols differ between the studies behind these lines.
Target: Activin receptor type-1B (ACVR1B, Homo sapiens, UniProt P36896)
One construct used (P36896 24-505): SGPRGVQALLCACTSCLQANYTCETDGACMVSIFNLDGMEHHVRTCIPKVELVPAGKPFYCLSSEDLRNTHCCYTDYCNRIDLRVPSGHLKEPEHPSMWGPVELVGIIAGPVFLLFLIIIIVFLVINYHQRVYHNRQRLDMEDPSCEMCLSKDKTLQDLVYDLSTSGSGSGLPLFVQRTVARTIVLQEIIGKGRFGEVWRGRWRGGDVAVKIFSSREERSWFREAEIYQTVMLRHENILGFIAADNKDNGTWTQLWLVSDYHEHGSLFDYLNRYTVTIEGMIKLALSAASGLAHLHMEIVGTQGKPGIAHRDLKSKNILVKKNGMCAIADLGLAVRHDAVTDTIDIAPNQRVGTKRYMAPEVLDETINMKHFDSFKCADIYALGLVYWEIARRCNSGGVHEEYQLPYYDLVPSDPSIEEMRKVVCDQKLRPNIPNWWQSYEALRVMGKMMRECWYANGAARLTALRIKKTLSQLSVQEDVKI

Compound	test	conditions	endpoint	result
COc1cc(-c2cc(-c3ccc(N4CCNCC4)cc3)cnc2C)cc(OC)c1OC	enzyme activity, inhibitor	1 µM	inhibition	36%
CC(C)(C)c1nc(-c2cccc(NS(=O)(=O)c3c(F)cccc3F)c2F)c(-c2ccnc(N)n2)s1	enzyme activity, inhibitor, radiometric	1 µM	remaining activity	22%
C[C@H](c1ccc(F)cc1)N(Cc1cccc(C(=O)O)c1)C(=O)c1cnc2ccccc2c1	cell-free assay, competition with immobilised ligand	1 µM	remaining binding	100%
O=C1NC(=O)c2cc(Nc3ccc(F)cc3)c(Nc3ccc(F)cc3)cc21	cell-free assay	0.5 µM	remaining signal	94.2%
CCCOc1ccc(OC)c(F)c1C(=O)c1ccc(C(=O)N[C@@H]2CNC[C@H]2NC(=O)c2ccc3[nH]ncc3c2)cc1	enzyme activity, inhibitor	10 µM	remaining activity	91%
O=c1cc(-c2cccc3c2Sc2ccccc2S3)oc(N2CCOCC2)c1	enzyme activity, inhibitor	0.5 µM	remaining activity	114%
CNCc1ccccc1-c1csc([C@H](C)Nc2nc(C)nc3cc(OC)c(OC)cc23)c1	cell-free assay, competition with immobilised ligand	1 µM	remaining binding	100%
CN(C)C1CCN(CC#Cc2nn(C3CCCC3)c3nc(NCc4ccccc4)ncc23)C1 (centres unmarked)	enzyme activity, inhibitor, FRET	0.1 µM	inhibition	0%
CC1(C)NC(=O)c2[nH]c3c(Cl)c(Cl)ccc3c2C1C#N (centres unmarked)	thermal stability, DSF	10 µM	ΔTm	1.6 °C
Cc1cnc(NC2CCOCC2)nc1-n1cnc(C(=O)NC(CN)c2cc(F)cc(Cl)c2)c1 (centres unmarked)	enzyme activity, inhibitor, radiometric	1 µM	remaining activity	109%
O=C(Nc1ccc(Oc2ccc(F)cc2)cc1)N1CCc2ncccc2[C@H]1c1ccc(F)cc1	cell-free assay, competition with immobilised ligand	1 µM	remaining binding	94%
Cn1c2c(c3ccc(Cl)c(Cl)c31)C(C#N)C1(CCNCC1)NC2=O (racemic)	thermal stability, DSF	10 µM	ΔTm	-0.1 °C
Cc1sc(C(=O)NC2COC2)cc1-n1cc(NC(=O)Nc2c(F)cccc2Cl)cn1	enzyme activity, inhibitor	10 µM	remaining activity	78.5%
CS(=O)(=O)Nc1cccc(-c2csc(NC(=O)CSc3nc4nccnc4c(=O)n3CCc3ccccc3)n2)c1	enzyme activity, inhibitor	10 µM	inhibition	2%
Cn1cc(Cl)c2c(Oc3c(F)cc(Nc4cc(Cl)nc(N)n4)cc3F)ccnc21	cell-free assay, competition with immobilised ligand	0.1 µM	remaining binding	98%
CCCS(=O)(=O)Nc1ccc(F)c(C(=O)c2c[nH]c3ncc(-c4ccc(Cl)cc4)cc23)c1F	enzyme activity, inhibitor	1 µM	inhibition	< 10%
C[C@@H](c1cccc(C#N)c1)n1cc(Cl)cc(C(N)=O)c1=N	cell-free assay, competition with immobilised ligand	1 µM	remaining binding	100%
Cc1ccc(Nc2nccc(N(C)c3ccc4c(C)n(C)nc4c3)n2)cc1S(N)(=O)=O	cell-free assay, inhibitor	0.3 µM	inhibition	-22%
CN([C@@H]1CCc2c(CC(=O)O)c3cc(S(C)(=O)=O)ccc3n2C1)S(=O)(=O)c1ccc(F)cc1	cell-free assay, competition with immobilised ligand	1 µM	remaining binding	99%
Cn1c2c(c3ccc(Cl)c(Cl)c31)C(C#N)C1(CCOCC1)NC2=O (centres unmarked)	thermal stability, DSF	10 µM	ΔTm	0.2 °C
